The values that follow come from publication PMC4668232 (Cancer research, 2015).

Numbered stars: 1 amine (or outer) side, 2 acyl side, 3 side chain; on linkers, the order of the positions; unused ones are H or OH. Peptide text beside a SMILES is read from it. * marks the point of attachment. AMC = Cc1cc(=O)oc2cc(N*)ccc12; Suc = O=C(CCC(=O)[*:2])[*:1]; Cbz = O=C(OCc1ccccc1)*

The target in assay [1] is USP9x (Mus musculus, UniProt P70398). The assay can be described thus: DUB activity profiling in cell lysates, USP9x labeling. Particulars: read-out: IC50, inhibition of USP9x labeling. Format: biochemical.
For assay [2], the target named is UCH37 in the 19S regulatory particle (Homo sapiens, UniProt Q9Y5K5). The assay is described as follows: Activity profiling of UCH37 in 19S regulatory particle with Cy5-UbVME. Type of assay: biochemical. The settings on record: read-out: EC50, inhibition of UCH37.
For assay [3], the target named is T1, recombinant USP9x (Homo sapiens, UniProt Q93008). The assay is described as follows: Recombinant DUB assay. Format: biochemical. The settings on record: for Ki: read-out: Ki, recombinant USP9x, Ub-AMC hydrolysis. The method, boiled down: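 Purified recombinant human USP9x was assayed by Ub-AMC hydrolysis. AMC release was monitored fluorimetrically at 37 °C in 50 mM HEPES pH 7.6, 100 mM NaCl, 0.75 mM BME and quantified against AMC standard curves. Slow-binding kinetics were analysed: kon was determined at varied Ub-AMC concentrations to assign inhibition mode, and Ki was derived.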
T1 sequence (Q93008 whole entry): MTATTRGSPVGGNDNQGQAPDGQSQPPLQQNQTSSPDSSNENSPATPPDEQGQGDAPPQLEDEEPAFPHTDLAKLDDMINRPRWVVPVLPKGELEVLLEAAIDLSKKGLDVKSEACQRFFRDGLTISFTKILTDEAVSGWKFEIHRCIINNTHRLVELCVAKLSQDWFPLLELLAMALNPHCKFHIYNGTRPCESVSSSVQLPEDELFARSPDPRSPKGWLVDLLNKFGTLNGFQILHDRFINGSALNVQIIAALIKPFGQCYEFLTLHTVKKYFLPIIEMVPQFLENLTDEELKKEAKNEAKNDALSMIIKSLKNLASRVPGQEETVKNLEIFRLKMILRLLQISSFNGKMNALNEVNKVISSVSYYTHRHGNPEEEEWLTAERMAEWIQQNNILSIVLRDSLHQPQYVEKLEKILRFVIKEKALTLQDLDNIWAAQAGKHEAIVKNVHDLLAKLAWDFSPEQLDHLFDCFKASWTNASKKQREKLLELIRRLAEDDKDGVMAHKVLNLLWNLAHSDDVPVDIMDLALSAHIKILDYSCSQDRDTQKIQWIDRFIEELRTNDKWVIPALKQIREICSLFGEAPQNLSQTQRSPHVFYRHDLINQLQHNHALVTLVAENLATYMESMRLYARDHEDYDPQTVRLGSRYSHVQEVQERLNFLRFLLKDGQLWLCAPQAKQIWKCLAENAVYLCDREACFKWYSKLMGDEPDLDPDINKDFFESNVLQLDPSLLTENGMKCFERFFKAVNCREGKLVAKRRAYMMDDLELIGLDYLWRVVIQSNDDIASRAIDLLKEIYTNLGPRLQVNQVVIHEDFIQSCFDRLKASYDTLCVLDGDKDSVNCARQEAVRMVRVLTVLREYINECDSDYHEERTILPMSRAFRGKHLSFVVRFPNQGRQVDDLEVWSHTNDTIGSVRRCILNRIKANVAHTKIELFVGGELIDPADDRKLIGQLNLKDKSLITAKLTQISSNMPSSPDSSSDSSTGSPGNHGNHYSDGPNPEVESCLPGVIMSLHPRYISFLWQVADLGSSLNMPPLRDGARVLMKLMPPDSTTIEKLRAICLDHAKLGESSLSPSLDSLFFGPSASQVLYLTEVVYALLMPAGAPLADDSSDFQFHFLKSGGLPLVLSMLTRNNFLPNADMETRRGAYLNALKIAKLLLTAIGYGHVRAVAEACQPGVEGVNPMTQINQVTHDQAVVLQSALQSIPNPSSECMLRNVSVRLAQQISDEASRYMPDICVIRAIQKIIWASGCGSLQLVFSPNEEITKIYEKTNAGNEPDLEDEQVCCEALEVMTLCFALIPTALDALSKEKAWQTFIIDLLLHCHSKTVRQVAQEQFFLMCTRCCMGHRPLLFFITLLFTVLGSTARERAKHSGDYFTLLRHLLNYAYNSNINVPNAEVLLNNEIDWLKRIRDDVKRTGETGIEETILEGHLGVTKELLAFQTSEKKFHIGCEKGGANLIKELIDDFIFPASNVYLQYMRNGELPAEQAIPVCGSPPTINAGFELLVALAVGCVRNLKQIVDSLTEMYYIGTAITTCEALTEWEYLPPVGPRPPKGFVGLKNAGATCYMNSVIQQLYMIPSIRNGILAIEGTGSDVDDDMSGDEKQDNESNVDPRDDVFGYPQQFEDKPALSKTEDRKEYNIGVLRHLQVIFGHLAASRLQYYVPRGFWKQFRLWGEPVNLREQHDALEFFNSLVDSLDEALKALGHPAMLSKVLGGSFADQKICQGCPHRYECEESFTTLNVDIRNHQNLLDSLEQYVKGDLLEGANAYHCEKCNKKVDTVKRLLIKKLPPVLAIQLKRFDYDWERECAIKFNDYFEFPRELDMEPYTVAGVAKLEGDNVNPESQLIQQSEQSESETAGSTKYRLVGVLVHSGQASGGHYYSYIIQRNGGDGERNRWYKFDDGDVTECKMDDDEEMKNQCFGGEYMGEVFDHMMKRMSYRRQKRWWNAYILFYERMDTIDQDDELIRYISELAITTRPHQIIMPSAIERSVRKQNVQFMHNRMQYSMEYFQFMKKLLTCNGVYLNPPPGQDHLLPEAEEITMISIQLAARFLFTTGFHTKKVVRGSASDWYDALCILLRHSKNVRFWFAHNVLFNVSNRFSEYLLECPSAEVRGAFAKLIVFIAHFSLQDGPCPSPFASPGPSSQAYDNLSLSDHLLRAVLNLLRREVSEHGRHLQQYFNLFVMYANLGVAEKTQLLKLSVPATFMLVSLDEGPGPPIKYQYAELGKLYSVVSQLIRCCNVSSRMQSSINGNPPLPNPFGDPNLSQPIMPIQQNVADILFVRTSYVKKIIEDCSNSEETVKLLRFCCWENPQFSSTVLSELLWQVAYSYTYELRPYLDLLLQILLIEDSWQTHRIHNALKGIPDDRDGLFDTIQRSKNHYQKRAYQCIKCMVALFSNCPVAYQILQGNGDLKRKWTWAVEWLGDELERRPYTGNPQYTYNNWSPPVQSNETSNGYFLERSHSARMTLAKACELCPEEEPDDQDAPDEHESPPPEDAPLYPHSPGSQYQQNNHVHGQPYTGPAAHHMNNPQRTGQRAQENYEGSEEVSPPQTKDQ

The target of assay [4] is USP24 (Mus musculus, UniProt B1AY13). The assay is described as follows: DUB activity profiling in cell lysates, USP24 labeling. Format: biochemical. The settings on record: read-out: IC50, USP24 labeling.
Assay [5] deals with recombinant UCHL3 (Homo sapiens, UniProt P15374). The assay can be described thus: Recombinant DUB assay, UCHL3. Type of assay: biochemical.
recombinant UCHL3, sequence (P15374 whole entry): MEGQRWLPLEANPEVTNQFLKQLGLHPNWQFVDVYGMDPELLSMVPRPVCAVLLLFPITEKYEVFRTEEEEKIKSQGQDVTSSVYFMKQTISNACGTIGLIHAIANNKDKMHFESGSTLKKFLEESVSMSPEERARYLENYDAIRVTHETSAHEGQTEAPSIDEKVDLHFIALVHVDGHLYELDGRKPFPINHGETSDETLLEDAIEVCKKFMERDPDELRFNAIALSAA
The test system of assay [6] is Mcl-1 in BaF3/p210 cells. The assay is described as follows: Mcl-1 levels, western blot. Particulars: 4 h. Format: cell-based, mouse. (Immunoblotting shows a protein as a band on a membrane.)
Assay [7] has as its system Flag-Mcl-1 in COS1 cells. The assay is described as follows: Flag-Mcl-1 ubiquitination, immunoprecipitation. Type of assay: cell-based, African green monkey. The settings on record: COS1 cells expressing Flag-Mcl-1, 2 h.
For assay [8], the target named is USP7 (Mus musculus, UniProt Q6A4J8). The assay is described as follows: DUB activity profiling in cell lysates, USP7. Type of assay: biochemical. Particulars: immunoblotting.
USP7, sequence (Q6A4J8 whole entry, the tested form may be a part): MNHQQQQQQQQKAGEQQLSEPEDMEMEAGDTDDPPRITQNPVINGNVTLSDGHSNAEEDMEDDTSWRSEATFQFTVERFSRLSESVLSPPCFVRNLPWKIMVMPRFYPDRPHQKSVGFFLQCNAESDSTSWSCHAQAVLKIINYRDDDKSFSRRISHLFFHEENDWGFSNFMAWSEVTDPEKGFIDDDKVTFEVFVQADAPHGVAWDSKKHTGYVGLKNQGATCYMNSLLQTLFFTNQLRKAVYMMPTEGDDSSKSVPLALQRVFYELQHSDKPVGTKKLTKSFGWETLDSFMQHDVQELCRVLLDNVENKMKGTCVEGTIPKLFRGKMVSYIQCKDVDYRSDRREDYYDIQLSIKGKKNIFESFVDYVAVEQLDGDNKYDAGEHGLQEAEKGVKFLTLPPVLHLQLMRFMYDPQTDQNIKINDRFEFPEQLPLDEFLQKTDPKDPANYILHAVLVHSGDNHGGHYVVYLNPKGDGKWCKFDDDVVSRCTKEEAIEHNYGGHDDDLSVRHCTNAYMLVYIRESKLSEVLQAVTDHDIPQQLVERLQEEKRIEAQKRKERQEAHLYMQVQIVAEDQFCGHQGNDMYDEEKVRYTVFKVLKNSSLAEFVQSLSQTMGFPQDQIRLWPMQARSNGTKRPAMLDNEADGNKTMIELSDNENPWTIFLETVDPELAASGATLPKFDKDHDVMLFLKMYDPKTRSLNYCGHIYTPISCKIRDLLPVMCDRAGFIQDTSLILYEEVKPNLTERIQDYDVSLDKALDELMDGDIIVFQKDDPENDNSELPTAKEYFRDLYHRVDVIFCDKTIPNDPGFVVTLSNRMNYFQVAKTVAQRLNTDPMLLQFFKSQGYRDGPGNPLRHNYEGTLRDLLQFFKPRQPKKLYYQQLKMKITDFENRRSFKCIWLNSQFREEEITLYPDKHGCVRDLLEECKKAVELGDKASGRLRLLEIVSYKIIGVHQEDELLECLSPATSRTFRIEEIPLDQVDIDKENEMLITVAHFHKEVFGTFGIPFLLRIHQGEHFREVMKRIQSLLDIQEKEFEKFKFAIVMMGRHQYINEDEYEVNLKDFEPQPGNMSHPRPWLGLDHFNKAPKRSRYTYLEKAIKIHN
Assay [9] concerns the target catalytic domain of USP7 (Homo sapiens, UniProt Q93009). The assay can be described thus: Recombinant DUB assay, USP7 catalytic domain. Type of assay: biochemical.
Assay [10] has as its system K48-linked Ub in BaF3/p210 cells. The assay is described as follows: K48-linked HMW-Ub accumulation, whole cell lysate western blot. The settings on record: 4 h; for Increase in K48-linked Ub: 15 μM; for Accumulation of K48-linked HMW-Ub: bortezomib 20 nM. Format: cell-based, mouse.
The test system of assay [11] is 26S proteasome activity in COS1 cells expressing Ub^G76V-GFP. The assay is described as follows: Ubiquitin G76V-GFP assay. Format: cell-based, African green monkey. The settings on record: 8 h; for Effect on GFP levels: BITC, PEITC 12 μM, WP1130 5 μM.
Assay [12] concerns Bcr-Abl in BaF3/p210 and K562 cells. The assay is described as follows: Bcr-Abl ubiquitination. Particulars: 5 μM, 2 h. Type of assay: cell-based. The method, boiled down:
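BaF3/p210 cells (1 h) or K562 cells (2 h) were exposed to 5 μM test compound or 0.1% DMSO at 37 °C. Lysates were set to 1 mg/mL and pre-cleared with protein G (1 h, 4 °C). Bcr-Abl was immunoprecipitated with anti-cAbl overnight at 4 °C onto protein G beads. Alternatively, K63-linked polyubiquitinated proteins were enriched on RAP80-UIM agarose. Immunoblotting followed.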

Assay [13] concerns the target UCH37 (Mus musculus, UniProt Q9WUP7). The assay is described as follows: DUB activity profiling in cell lysates, UCH37 labeling. Type of assay: biochemical. Particulars: read-out: IC50, inhibition of UCH37 labeling.
Assay [14] relates to K63-linked Ub in BaF3/p210 cells. The assay can be described thus: K63-linked HMW-Ub accumulation, whole cell lysate western blot. The settings on record: 4 h. Type of assay: cell-based, mouse.
For assay [15], the system named is Bcr-Abl in BaF3/p210 cells. The assay is described as follows: Bcr-Abl levels and aggregation, western blot. Type of assay: cell-based, mouse.
Assay [16] deals with PARP cleavage in BaF3/p210 cells. The assay is described as follows: PARP cleavage, western blot. Format: cell-based, mouse. Particulars: 5 μM.
For assay [17], the system named is cancer cell lines. Particulars: read-out: EC50, inhibition of cell growth; exposure for only 3 h; cited from earlier work.
Assay [18] has as its target USP9x in BaF3/p210 cells (Mus musculus, UniProt P70398). The assay is described as follows: USP9x inhibition in living cells. Type of assay: cell-based. Particulars: read-out: IC50, USP9x inhibition in cells; BaF3/p210 cells treated 4 h.
Assay [19] deals with DUBs. Type of assay: biochemical, mouse. Particulars: for Reversibility of inhibition of DUB labeling: lysate incubated with 250 μM ITC, then diluted 20-fold into HA-UbVS; for Labeling of several DUBs (bands between 120 and 300 kDa): cell lysates, HA-UbVS.
For assay [20], the system named is MCF7, NIH3T3 and COS1 cells. The assay can be described thus: Proliferation/viability assay, 48 h. Format: cell-based.
For assay [21], the system named is BaF3, BaF3/p210 and K562 cells. The assay can be described thus: Proliferation/viability assay, 48 h. Type of assay: cell-based. Particulars: read-out: EC50, viability.
For assay [22], the target named is human 20S proteasome (Homo sapiens, UniProt P28074). The assay is described as follows: 20S proteasome assay. Format: biochemical. Particulars: substrate; Hill coefficient = 2; pH 7.6, 25 °C.
Assay [23] deals with proteasome activity of rabbit reticulocyte lysate. The assay is described as follows: Proteasome activity of rabbit reticulocyte lysate. Format: biochemical. The settings on record: substrate; Hill coefficient = 1.3.
Assay [24] has as its target T1, recombinant USP9x. The assay is described as follows: Labeling of recombinant USP9x with Cy5-UbVME. Format: biochemical. Particulars: read-out: IC50, inhibition of labeling of recombinant USP9x with Cy5-UbVME; purified recombinant enzyme.

UCH37, sequence (Q9WUP7 whole entry): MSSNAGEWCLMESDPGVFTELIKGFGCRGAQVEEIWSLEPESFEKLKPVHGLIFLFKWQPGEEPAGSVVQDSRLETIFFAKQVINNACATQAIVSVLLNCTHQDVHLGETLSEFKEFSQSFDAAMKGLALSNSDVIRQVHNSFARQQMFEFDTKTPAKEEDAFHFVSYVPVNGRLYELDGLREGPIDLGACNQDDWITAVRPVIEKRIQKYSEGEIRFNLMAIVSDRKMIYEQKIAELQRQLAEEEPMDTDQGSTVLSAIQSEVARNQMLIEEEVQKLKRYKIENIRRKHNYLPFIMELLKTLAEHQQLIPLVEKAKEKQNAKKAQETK
catalytic domain of USP7, sequence (Q93009 214-521 limits assumed): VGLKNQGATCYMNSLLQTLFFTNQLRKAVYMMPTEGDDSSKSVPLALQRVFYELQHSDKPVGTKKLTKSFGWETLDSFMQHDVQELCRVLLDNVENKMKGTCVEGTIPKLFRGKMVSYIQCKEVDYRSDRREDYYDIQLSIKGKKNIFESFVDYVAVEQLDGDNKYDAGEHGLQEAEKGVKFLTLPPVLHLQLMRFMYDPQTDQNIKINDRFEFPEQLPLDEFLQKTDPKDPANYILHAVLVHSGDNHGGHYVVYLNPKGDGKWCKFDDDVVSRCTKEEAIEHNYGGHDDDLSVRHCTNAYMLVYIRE

Consider `S=C=NCc1ccccc1` [BITC, benzyl ITC], for which the IC50 was 27 ± 6 µM in assay [1], 56 ± 5 µM in assay [4], 22 ± 4 µM in assay [13] and 4 ± 1 µM in [18]. Further, the EC50 is 31 ± 6 µM in assay [2], 1.8 to 17 µM in [17] and 1 to 3 µM in [21]. Moreover, the “Mode of inhibition of recombinant USP9x” value in assay [3] is recorded as “slow binding competitive inhibitors”. In assay [3], the Ki amounted to 25 ± 1 µM. Also, the “Inhibition of recombinant UCHL3” value in assay [5] is “No inhibition”. Further, the “Effect on Mcl-1 levels” value in assay [6] is reported as “decrease”. In assay [7], the “Levels of ubiquitinated Flag-Mcl-1” value was “increased”. Moreover, the “Inhibition of USP7” value in [8] is “do not inhibit”. Further, the “Inhibition of the catalytic domain of USP7” value in assay [9] is reported as “No inhibition”. Besides, in assay [10], the “Increase in K48-linked Ub” value was 2 to 4 fold. In [11], the “Effect on GFP levels” value is reported as “did not increase”. Further, the Bcr-Abl ubiquitination entry in assay [12] is recorded as “increase”. The “Increase in K63-linked Ub” value in assay [14] was 9-18 fold. Moreover, the “Effect on levels of total Bcr-Abl” value in assay [15] was “decreased”. Besides, the Bcr-Abl knockdown result in assay [15] (5 μM, 2 h) was “essentially complete”. Besides, in assay [16], the “Time at which PARP cleavage was observed” value was 6 h. In [19], the “Reversibility of inhibition of DUB labeling” value is listed as “slowly reversible”. The “Fold less sensitive than Mcl-1-dependent cells” value in assay [20] fell in the range of 8 to 40 fold.
As to `CC(C)C[C@H](NC(=O)[C@H](Cc1ccccc1)NC(=O)c1cnccn1)B(O)O` [bortezomib, reference compound], in [6], the “Effect on Mcl-1 levels” value is “increased”. The “Levels of ubiquitinated Flag-Mcl-1” value in [7] is given as “increased”. Besides, the “Accumulation of K48-linked HMW-Ub” value in [10] is “increased”. Also, the “Increase in GFP fluorescence” value in assay [11] (bortezomib 4 μM) is 1.5 fold. In addition, the “Effect on K63-linked Ub” value in assay [14] (bortezomib 20 nM) is reported as “no effect”.
As for `CCC[C@H](NC(=O)/C(C#N)=C/c1cccc(Br)n1)c1ccccc1` [WP1130, reference compound], in [7], the “Levels of ubiquitinated Flag-Mcl-1” value was “increased”. Also, the “Effect on GFP levels” value in [11] is recorded as “did not cause an increase”. For the same compound, the “Labeling of several DUBs (bands between 120 and 300 kDa)” value in assay [19] is given as “reduced”.
As to `C[S+]([O-])CCCCN=C=S` (stereo not shown) [SFN, sulforaphane], in [10], the “Accumulation of K48-linked HMW-Ub” value is reported as “no effect”. The EC50 in assay [17] was roughly 50 µM.
For `Cc1cc(=O)oc2cc(NC(=O)[C@H](Cc3ccc(O)cc3)NC(=O)[C@@H](NC(=O)[C@H](CC(C)C)NC(=O)[C@H](CC(C)C)NC(=O)CCC(=O)O)C(C)C)ccc12` [Suc-Leu-Leu-Val-Tyr-AMC] (Suc-LLVY-{AMC}), in [22], the “K0.5 for human 20S proteasome” value is 12 ± 2 µM. Moreover, the “Apparent K0.5 of proteasome activity of rabbit reticulocyte lysate” value in assay [23] was 28 ± 3 µM.
Consider `CC(C)C[C@@H](C=O)NC(=O)[C@H](CC(C)C)NC(=O)[C@H](CC(C)C)NC(=O)OCc1ccccc1` [MG-132, reference compound] (Cbz-Leu-Leu-Leu-aldehyde), for which, in assay [6], the “Effect on Mcl-1 levels” value is listed as “increased”.
`S=C=NCCc1ccccc1` [PEITC, phenethyl ITC]: the IC50 in assay [1] was 15 ± 3 µM; in assay [4], 28 ± 5 µM; in assay [24], 20 ± 2 µM; in assay [13], 13 ± 1 µM; in [18] it was 7 ± 2 µM. Further, the EC50 is 36 ± 5 µM in assay [2], 1.8 to 17 µM in [17] and 1 to 3 µM in assay [21]. Further, the “Mode of inhibition of recombinant USP9x” value in [3] is “slow binding competitive inhibitors”. In assay [3], the Ki amounted to 23 ± 2 µM. For the same compound, in assay [5], the “Inhibition of recombinant UCHL3” value is “No inhibition”. Moreover, the “Effect on Mcl-1 levels” value in assay [6] is reported as “decrease”. Also, the “Levels of ubiquitinated Flag-Mcl-1” value in [7] is given as “increased”. In addition, the “Inhibition of USP7” value in assay [8] is given as “do not inhibit”. In addition, the “Inhibition of the catalytic domain of USP7” value in assay [9] is “No inhibition”. Further, the “Increase in K48-linked Ub” value in [10] lay within 2 to 4 fold. Also, the “Effect on GFP levels” value in [11] is “did not increase”. For the same compound, in assay [12], the Bcr-Abl ubiquitination result is “increase”. In [14], the “Increase in K63-linked Ub” value is listed as 9-18 fold. Also, the “Effect on levels of total Bcr-Abl” value in assay [15] is listed as “decreased”. For the same compound, in assay [15] (5 μM, within 2 h), the “Bcr-Abl level, % of its initial level” value is listed as 20%. For the same compound, the “Time at which PARP cleavage was observed” value in [16] is listed as 4 h. Further, the “Reversibility of inhibition of DUB labeling” value in assay [19] is listed as “slowly reversible”. Besides, the “Fold less sensitive than Mcl-1-dependent cells” value in [20] is listed as 8 to 40 fold.
For the compound `O=C1/C(=C/c2ccc([N+](=O)[O-])cc2)CS(=O)(=O)C/C1=C\c1ccc([N+](=O)[O-])cc1` [G5, reference compound], in assay [19], the “Labeling of several DUBs (bands between 120 and 300 kDa)” value is recorded as “reduced”.

In general, IC50 refers to the concentration that gives 50% inhibition. The EC50 is the midpoint of the concentration-response curve. In general, Ki refers to the equilibrium dissociation constant of an inhibitor or competing ligand from its target.
